# In PubChem BioAssay AID602271 (Johns Hopkins Ion Channel Center, 2012):
# Activity calls are given as the source filed them.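 How the source made its calls: active means changes KCNQ2 potassium channel current, up or down, at some tested dose, giving a fitted dose response; inactive means no effect at any dose or no dose response.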
# Molecular target: Potassium voltage-gated channel subfamily KQT member 2 (Rattus norvegicus) (UniProt O88943)
# Experiment: rat KCNQ2 channel inhibitors, SAR follow-up, orthogonal assay, automated electrophysiology, CHO cells (AID 602271)
# Conditions: automated patch clamp current
# Procedure, shortened: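 Test system: CHO cells carrying KCNQ2 channels | Probe or stimulus: Depolarization from -90 mV to +40 mV, 2,000 ms | Compound dosing: Multi-concentration series | Detection: Automated patch clamp, amphotericin B perforation, steady-state current at +40 mV | Evaluation: Percent steady-state current change after compound versus pre-compound current | Repeats: Quadruplicate measurements per concentration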
# Sequence of Potassium voltage-gated channel subfamily KQT member 2 (Rattus norvegicus) (O88943 whole entry, looked up): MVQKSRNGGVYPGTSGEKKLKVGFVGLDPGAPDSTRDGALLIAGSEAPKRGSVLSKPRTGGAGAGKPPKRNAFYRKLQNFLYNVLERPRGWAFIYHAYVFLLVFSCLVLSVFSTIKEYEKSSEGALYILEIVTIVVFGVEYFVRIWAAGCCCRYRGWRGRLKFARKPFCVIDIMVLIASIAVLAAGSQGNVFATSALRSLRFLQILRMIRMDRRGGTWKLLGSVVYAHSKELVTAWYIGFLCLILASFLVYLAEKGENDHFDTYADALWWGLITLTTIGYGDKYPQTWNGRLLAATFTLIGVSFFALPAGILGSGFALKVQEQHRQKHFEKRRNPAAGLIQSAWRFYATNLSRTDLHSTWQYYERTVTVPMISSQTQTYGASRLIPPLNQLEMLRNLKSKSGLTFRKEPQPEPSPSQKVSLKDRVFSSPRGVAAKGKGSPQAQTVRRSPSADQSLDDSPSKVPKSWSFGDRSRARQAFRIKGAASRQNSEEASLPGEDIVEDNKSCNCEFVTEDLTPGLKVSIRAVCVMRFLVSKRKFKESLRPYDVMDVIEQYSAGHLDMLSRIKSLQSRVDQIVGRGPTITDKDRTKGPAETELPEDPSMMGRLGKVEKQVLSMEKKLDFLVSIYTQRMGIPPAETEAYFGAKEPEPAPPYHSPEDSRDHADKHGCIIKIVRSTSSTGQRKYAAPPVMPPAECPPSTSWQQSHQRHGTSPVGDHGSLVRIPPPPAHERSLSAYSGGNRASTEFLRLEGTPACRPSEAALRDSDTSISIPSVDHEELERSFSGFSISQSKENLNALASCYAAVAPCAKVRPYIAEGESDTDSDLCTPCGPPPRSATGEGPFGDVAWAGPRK
row,Structure (SMILES),IC50 [µM]
1,O=C(Cc1cccc(Cl)c1)Nc1ccc(Cl)cc1Cl,1.52
2,COc1ccc(NC(=O)Cc2cccc(Cl)c2)c(OC)c1,1.24

# Now from value to compound:
row,IC50 [µM],Structure (SMILES)
1,12.3,O=C(Cc1cccc(Cl)c1)Nc1ccccc1-n1cccc1
2,7.09,O=C(Cc1cccc(Cl)c1)Nc1ccccc1N1CCCCC1
3,27.5,CN(C)c1ccccc1NC(=O)Cc1cccc(Cl)c1
4,8.66,O=C(Cc1cccc(Cl)c1)Nc1ccc(N2CCCC2)cc1
5,1.02,O=C(Cc1cccc(Cl)c1)Nc1cccc(N2CCCC2)c1

# Same assay, conditions: automated patch clamp current, at 30 µM (top of the series)
row,Structure (SMILES),"current change %, negative = inhibition"
1,CN(Cc1ccccc1)c1ccccc1NC(=O)Cc1cccc(Cl)c1,inactive
2,O=C(Cc1cccc(Cl)c1)Nc1cccc(F)c1F,inactive
3,O=C(Cc1cccc(Cl)c1)Nc1ccc(F)cc1F,inactive
4,O=C(Cc1cccc(Cl)c1)Nc1cccc2c1OCO2,inactive
5,CCN(C)c1ccccc1NC(=O)Cc1cccc(Cl)c1,inactive
6,CCC(C(=O)N(C)c1ccccc1N1CCCC1)c1ccccc1 (configuration not stated),inactive
7,CN(C(=O)Cc1ccccc1)c1ccccc1N1CCCC1,inactive

# Now from value to compound:
row,"current change %, negative = inhibition",Structure (SMILES)
1,inactive,O=C(Cc1cccc(Cl)c1)Nc1ccccc1F
2,inactive,O=C(Cc1cccc(Cl)c1)Nc1ccccc1N1CCOCC1
3,inactive,O=C(Cc1cccc(Cl)c1)Nc1ccccc1N1CCCCCCC1
